Molecules are shown by their SMILES. Non-standard residues stand in square brackets, D forms with d. Residues, ends and D or L forms follow the SMILES beside them. *: point of attachment. Adamantane1carbonyl = O=C(C12CC3CC(CC(C3)C1)C2)*; Tle = CC(C)(C)[C@H](N)C(=O)O; X2 = CN(C)C(=NCC(=O)*)N(C)C; X3 = C1CCN(N(N2CCCCC2)*)CC1; hSer = N[C@@H](CCO)C(=O)O; Nle = CCCC[C@H](N)C(=O)O; Nva = CCC[C@H](N)C(=O)O; NHBn = c1ccc(CN*)cc1; X1 = CCN(Cc1ccccc1)*

The target of this assay is T1, Pyroglutamylated RF-amide peptide receptor (Homo sapiens, UniProt Q96P65).
T1 sequence (Q96P65 whole entry): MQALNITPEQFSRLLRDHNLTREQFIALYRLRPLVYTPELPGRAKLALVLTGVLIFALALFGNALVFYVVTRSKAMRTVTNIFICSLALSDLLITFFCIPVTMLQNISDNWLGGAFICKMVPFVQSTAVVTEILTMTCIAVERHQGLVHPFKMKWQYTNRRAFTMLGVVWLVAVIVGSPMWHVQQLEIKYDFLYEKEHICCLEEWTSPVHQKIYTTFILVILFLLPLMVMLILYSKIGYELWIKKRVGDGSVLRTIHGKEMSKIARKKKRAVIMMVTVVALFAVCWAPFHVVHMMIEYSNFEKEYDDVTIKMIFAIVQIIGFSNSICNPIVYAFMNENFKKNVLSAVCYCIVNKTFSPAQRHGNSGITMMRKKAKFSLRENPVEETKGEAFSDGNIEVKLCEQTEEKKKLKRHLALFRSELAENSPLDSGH
In words: Agonist activity at DYKDDDDK-flagged human GPR103 receptor expressed in CHO-K1 cells co-expressing G-protein alpha16 assessed as stimulation of calcium mobilization after 2 mins by fluorometric analysis. The format is functional, cell-based. The method in brief: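 CHO-K1 cells stably expressing Gα16 and C-terminally flag-tagged human GPR103 (Geneticin-selected), plated at 40 000 cells/well 24 h before assay. Loaded with 2 μM Fluo-4AM for 1 h, washed, then 30 min in HBSS with 2.5 mM probenecid and 5 mM HEPES. Peptides added at 10^-12 to 10^-5 M final and fluorescence read for 2 min. Triplicates; EC50 from sigmoidal variable-slope fit, at least three experiments.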
As for `CC(C)C[C@H](NC(=O)[C@@H]1CCCN1)C(=O)NCC(=O)N[C@@H](CC(N)=O)C(=O)N[C@@H](CC(C)C)C(=O)N[C@@H](C)C(=O)N[C@@H](CCC(=O)O)C(=O)N[C@@H](CCC(=O)O)C(=O)N[C@@H](CC(C)C)C(=O)N[C@@H](CC(N)=O)C(=O)NCC(=O)N[C@@H](Cc1ccc(O)cc1)C(=O)N[C@@H](CO)C(=O)N[C@@H](CCCN=C(N)N)C(=O)N[C@@H](CCCCN)C(=O)N[C@@H](CCCCN)C(=O)NCC(=O)NCC(=O)N[C@@H](Cc1ccccc1)C(=O)N[C@@H](CO)C(=O)N[C@@H](Cc1ccccc1)C(=O)N[C@@H](CCCN=C(N)N)C(=O)N[C@@H](Cc1ccccc1)C(N)=O` (H-PLGNLAEELNGYSRKKGGFSFRF-NH2), the EC50 was 43.2 nM. The figure for `CC(C)C[C@H](NC(=O)[C@H](CC(N)=O)NC(=O)CNC(=O)[C@H](CC(C)C)NC(=O)[C@@H]1CCCN1C(=O)CNC(=O)[C@H](CO)NC(=O)[C@@H](N)[C@@H](C)O)C(=O)N[C@@H](C)C(=O)N[C@@H](CCC(=O)O)C(=O)N[C@@H](CCC(=O)O)C(=O)N[C@@H](CC(C)C)C(=O)N[C@@H](CC(N)=O)C(=O)NCC(=O)N[C@@H](Cc1ccc(O)cc1)C(=O)N[C@@H](CO)C(=O)N[C@@H](CCCNC(=N)N)C(=O)N[C@@H](CCCCN)C(=O)N[C@@H](CCCCN)C(=O)NCC(=O)NCC(=O)N[C@@H](Cc1ccccc1)C(=O)N[C@@H](CO)C(=O)N[C@@H](Cc1ccccc1)C(=O)N[C@@H](CCCNC(=N)N)C(=O)N[C@@H](Cc1ccccc1)C(N)=O` (H-TSGPLGNLAEELNGYSRKKGGFSFRF-NH2) is 10.4 nM; for `NCC(=O)NCC(=O)N[C@@H](Cc1ccccc1)C(=O)N[C@H](CO)C(=O)N[C@@H](Cc1ccccc1)C(=O)N[C@@H](CCCN=C(N)N)C(=O)N[C@@H](Cc1ccccc1)C(N)=O` it is 4980 nM; for `C[C@H](NC(=O)[C@H](Cc1ccccc1)NC(=O)CNC(=O)CN)C(=O)N[C@@H](Cc1ccccc1)C(=O)N[C@@H](CCCNC(=N)N)C(=O)N[C@@H](Cc1ccccc1)C(N)=O` (H-GGFAFRF-NH2) it is 1310 nM.

Take `C[C@H](NC(=O)[C@H](Cc1cnc[nH]1)NC(=O)[C@@H](N)CCC(=O)O)C(=O)NCC(=O)N[C@@H](CS)C(=O)N[C@@H](CCCN=C(N)N)C(=O)N[C@@H](Cc1ccccc1)C(=O)N[C@@H](CCCN=C(N)N)C(=O)N[C@@H](Cc1ccccc1)C(N)=O` (H-EHAGCRFRF-NH2): the EC50 amounted to 2910 nM. The figure for `N=C(N)NCCC[C@H](NC(=O)[C@H](Cc1ccccc1)NC(=O)[C@H](CO)NC(=O)[C@H](Cc1ccccc1)NC(=O)CNC(=O)CN)C(=O)N[C@@H](Cc1ccccc1)C(N)=O` is 739 nM; for `CC(C)C[C@H](NC(=O)[C@H](Cc1ccccc1)NC(=O)CNC(=O)CN)C(=O)N[C@@H](Cc1ccccc1)C(=O)N[C@@H](CCCN=C(N)N)C(=O)N[C@@H](Cc1ccccc1)C(N)=O` (H-GGFLFRF-NH2) it is 1470 nM; for `CN(C)C(=NCC(=O)N[C@@H](Cc1ccccc1)C(=O)N[C@@H](CO)C(=O)N[C@@H](Cc1ccccc1)C(=O)N[C@@H](CCCNC(=N)N)C(=O)N[C@@H](Cc1ccccc1)C(N)=O)N(C)C` (X2-FSFRF-NH2) it is 455 nM.

`CC(C)C[C@H](NC(=O)[C@H](CCC(=O)O)NC(=O)[C@H](CCC(=O)O)NC(=O)[C@H](C)NC(=O)[C@H](CC(C)C)NC(=O)[C@@H](N)CC(N)=O)C(=O)N[C@@H](CC(N)=O)C(=O)NCC(=O)N[C@@H](Cc1ccc(O)cc1)C(=O)N[C@@H](CO)C(=O)N[C@@H](CCCNC(=N)N)C(=O)N[C@@H](CCCCN)C(=O)N[C@@H](CCCCN)C(=O)NCC(=O)NCC(=O)N[C@@H](Cc1ccccc1)C(=O)N[C@@H](CO)C(=O)N[C@@H](Cc1ccccc1)C(=O)N[C@@H](CCCNC(=N)N)C(=O)N[C@@H](Cc1ccccc1)C(N)=O` (H-NLAEELNGYSRKKGGFSFRF-NH2): the EC50 was determined as 30.2 nM. Turning to `CCN(Cc1ccccc1)C(=O)[C@H](Cc1ccccc1)NC(=O)[C@H](CCCN=C(N)N)NC(=O)[C@H](Cc1ccccc1)NC(=O)[C@H](CO)NC(=O)[C@H](Cc1ccccc1)NC(=O)CNC(=O)CN` (H-GGFSFRF-X1), the EC50 came to 1090 nM.

`CC(C)C[C@H](NC(=O)[C@H](CC(N)=O)NC(=O)CNC(=O)[C@H](CC(C)C)NC(=O)[C@@H]1CCCN1C(=O)CNC(=O)[C@H](CO)NC(=O)[C@@H](N)[C@@H](C)O)C(=O)N[C@@H](C)C(=O)N[C@@H](CCC(=O)O)C(=O)N[C@@H](CCC(=O)O)C(=O)N[C@@H](CC(C)C)C(=O)N[C@@H](CC(N)=O)C(=O)NCC(=O)N[C@@H](Cc1ccc(O)cc1)C(=O)N[C@@H](CO)C(=O)N[C@@H](CCCN=C(N)N)C(=O)N[C@@H](CCCCN)C(=O)N[C@@H](CCCCN)C(=O)NCC(=O)NCC(=O)N[C@@H](Cc1ccccc1)C(=O)N[C@@H](CO)C(=O)N[C@@H](Cc1ccccc1)C(=O)N[C@@H](CCCN=C(N)N)C(=O)N[C@@H](Cc1ccccc1)C(=O)NCc1ccccc1` (H-TSGPLGNLAEELNGYSRKKGGFSFRF-NHBn): the EC50 came out at 39 nM. The figure for `CC(C)C[C@H](NC(=O)[C@H](CCC(=O)O)NC(=O)[C@@H](N)CCC(=O)O)C(=O)N[C@@H](CC(N)=O)C(=O)NCC(=O)N[C@@H](Cc1ccc(O)cc1)C(=O)N[C@@H](CO)C(=O)N[C@@H](CCCNC(=N)N)C(=O)N[C@@H](CCCCN)C(=O)N[C@@H](CCCCN)C(=O)NCC(=O)NCC(=O)N[C@@H](Cc1ccccc1)C(=O)N[C@@H](CO)C(=O)N[C@@H](Cc1ccccc1)C(=O)N[C@@H](CCCNC(=N)N)C(=O)N[C@@H](Cc1ccccc1)C(N)=O` (H-EELNGYSRKKGGFSFRF-NH2) is 37.5 nM. With `N=C(N)NCCC[C@H](NC(=O)[C@H](Cc1ccccc1)NC(=O)[C@H](CO)NC(=O)[C@H](Cc1ccccc1)NC(=O)CNC(=O)CNC(=O)[C@H](CCCCN)NC(=O)[C@H](CCCCN)NC(=O)[C@H](CCCNC(=N)N)NC(=O)[C@H](CO)NC(=O)[C@H](Cc1ccc(O)cc1)NC(=O)CN)C(=O)N[C@@H](Cc1ccccc1)C(N)=O` (H-GYSRKKGGFSFRF-NH2), the EC50 was 185 nM. The figure for `NCCCC[C@H](NC(=O)[C@H](CCCCN)NC(=O)[C@H](CCCN=C(N)N)NC(=O)[C@H](CO)NC(=O)[C@@H](N)Cc1ccc(O)cc1)C(=O)NCC(=O)NCC(=O)N[C@@H](Cc1ccccc1)C(=O)N[C@@H](CO)C(=O)N[C@@H](Cc1ccccc1)C(=O)N[C@@H](CCCN=C(N)N)C(=O)N[C@@H](Cc1ccccc1)C(N)=O` (H-YSRKKGGFSFRF-NH2) is 138 nM; for `CC(C)C[C@H](NC(=O)[C@H](CC(N)=O)NC(=O)CNC(=O)[C@H](CC(C)C)NC(=O)[C@@H]1CCCN1C(=O)CNC(=O)[C@H](CO)NC(=O)[C@@H](N)[C@@H](C)O)C(=O)N[C@@H](C)C(=O)N[C@@H](CCC(=O)O)C(=O)N[C@@H](CCC(=O)O)C(=O)N[C@@H](CC(C)C)C(=O)N[C@@H](CC(N)=O)C(=O)NCC(=O)N[C@@H](Cc1ccc(O)cc1)C(=O)N[C@@H](CO)C(=O)N[C@@H](CCCNC(=N)N)C(=O)N[C@@H](CCCCN)C(=O)N[C@@H](CCCCN)C(=O)NCC(=O)NCC(=O)N[C@@H](Cc1ccccc1)C(=O)N[C@@H](CO)C(=O)N[C@@H](Cc1ccccc1)C(=O)N[C@@H](CCCNC(=N)N)C(=O)N[C@@H](Cc1ccccc1)C(=O)N(N1CCCCC1)N1CCCCC1` (H-TSGPLGNLAEELNGYSRKKGGFSFRF-X3) it is 282 nM; for `N=C(N)NCCC[C@H](NC(=O)[C@H](Cc1ccccc1)NC(=O)[C@H](CO)NC(=O)[C@H](Cc1ccccc1)NC(=O)CNC(=O)CNC(=O)C12CC3CC(CC(C3)C1)C2)C(=O)N[C@@H](Cc1ccccc1)C(N)=O` (Adamantane1carbonyl-GGFSFRF-NH2) it is 588 nM. The value for `CCCC[C@H](NC(=O)[C@H](Cc1ccccc1)NC(=O)CNC(=O)CN)C(=O)N[C@@H](Cc1ccccc1)C(=O)N[C@@H](CCCN=C(N)N)C(=O)N[C@@H](Cc1ccccc1)C(N)=O` (H-GGF[Nle]FRF-NH2) was 741 nM. The figure for `CC(C)(C)[C@H](NC(=O)[C@H](Cc1ccccc1)NC(=O)CNC(=O)CN)C(=O)N[C@@H](Cc1ccccc1)C(=O)N[C@@H](CCCN=C(N)N)C(=O)N[C@@H](Cc1ccccc1)C(N)=O` (H-GGF[Tle]FRF-NH2) is 1820 nM. As to `NCCCC[C@H](NC(=O)[C@H](CCCCN)NC(=O)[C@H](CCCN=C(N)N)NC(=O)[C@@H](N)CO)C(=O)NCC(=O)NCC(=O)N[C@@H](Cc1ccccc1)C(=O)N[C@@H](CO)C(=O)N[C@@H](Cc1ccccc1)C(=O)N[C@@H](CCCN=C(N)N)C(=O)N[C@@H](Cc1ccccc1)C(N)=O` (H-SRKKGGFSFRF-NH2), the EC50 was found to be 237 nM. The value for `N=C(N)NCCC[C@H](NC(=O)[C@H](Cc1ccccc1)NC(=O)[C@H](CCO)NC(=O)[C@H](Cc1ccccc1)NC(=O)CNC(=O)CN)C(=O)N[C@@H](Cc1ccccc1)C(N)=O` (H-GGF[hSer]FRF-NH2) was 374 nM; that for `CCC[C@H](NC(=O)[C@H](Cc1ccccc1)NC(=O)CNC(=O)CN)C(=O)N[C@@H](Cc1ccccc1)C(=O)N[C@@H](CCCNC(=N)N)C(=O)N[C@@H](Cc1ccccc1)C(N)=O` (H-GGF[Nva]FRF-NH2) was 233 nM; that for `C[C@H](NC(=O)CNC(=O)CN)C(=O)N[C@@H](CO)C(=O)N[C@@H](Cc1ccccc1)C(=O)N[C@@H](CCCNC(=N)N)C(=O)N[C@@H](Cc1ccccc1)C(N)=O` (H-GGASFRF-NH2) was 1330 nM. The value for `N=C(N)NCCC[C@H](NC(=O)[C@H](Cc1ccccc1)NC(=O)[C@H](CO)NC(=O)[C@H](Cc1ccccc1)NC(=O)CNC(=O)CNC(=O)[C@H](CCCCN)NC(=O)[C@H](CCCCN)NC(=O)[C@@H](N)CCCNC(=N)N)C(=O)N[C@@H](Cc1ccccc1)C(N)=O` (H-RKKGGFSFRF-NH2) was 282 nM.
